Experimental data as given in ChEMBL document CHEMBL3600382, “A-ring substituted 17β-arylsulfonamides of 17β-aminoestra-1,3,5(10)-trien-3-ol as highly potent reversible inhibitors of steroid sulfatase” (Bioorg Med Chem, 2015).

Key:
Steryl-sulfatase = target: T1, Steryl-sulfatase (Homo sapiens, UniProt P08842); test: Inhibition of STS (unknown origin) using 4-MUS as substrate measured over 10 mins by fluorescence assay
T1 sequence (P08842 whole entry): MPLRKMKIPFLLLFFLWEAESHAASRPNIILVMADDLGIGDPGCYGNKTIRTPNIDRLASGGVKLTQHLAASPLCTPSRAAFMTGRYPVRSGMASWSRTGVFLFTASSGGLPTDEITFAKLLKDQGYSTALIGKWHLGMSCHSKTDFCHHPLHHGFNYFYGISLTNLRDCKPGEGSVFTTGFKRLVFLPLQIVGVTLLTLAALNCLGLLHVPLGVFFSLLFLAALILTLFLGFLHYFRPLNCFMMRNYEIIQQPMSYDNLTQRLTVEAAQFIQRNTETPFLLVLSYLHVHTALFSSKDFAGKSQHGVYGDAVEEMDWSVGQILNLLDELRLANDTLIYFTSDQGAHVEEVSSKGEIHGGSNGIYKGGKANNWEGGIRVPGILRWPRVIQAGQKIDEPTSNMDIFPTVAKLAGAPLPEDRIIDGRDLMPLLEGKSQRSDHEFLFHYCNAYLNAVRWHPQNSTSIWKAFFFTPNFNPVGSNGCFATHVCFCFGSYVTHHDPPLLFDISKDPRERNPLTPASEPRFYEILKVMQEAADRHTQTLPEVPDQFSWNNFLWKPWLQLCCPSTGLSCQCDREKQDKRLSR
Procedure, shortened: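 Purified STS (10 nM final) in 0.1 M Tris-HCl pH 7.0 containing Triton X-100, 4-MUS 200 µM final, and inhibitor at eleven concentrations (5 nM–5 µM). Ex 360/em 460 fluorescence read over 10 min at 24 °C, in quadruplicate, with no-enzyme controls. Vi/V0 from initial rates fit to a slope-factor equation. For tight binders, Ki app is the y-intercept of IC50 vs [E] (10–80 nM).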

PC-3 = test: Cytotoxicity against human PC3 cells; format: functional
SK-OV-3 = test: Cytotoxicity against human SKOV3 cells; format: functional
SN12C = test: Cytotoxicity against human SN12C cells; format: functional
RPMI-8226 = test: Cytotoxicity against human RPMI8226 cells; format: functional
[1] = Cytotoxicity against human Hs578T cells; format: functional; conditions: Hs-578T
MDA-MB-468 = test: Cytotoxicity against human MDA-MB-468 cells; format: functional
SW-620 = test: Cytotoxicity against human SW620 cells; format: functional
HCC 2998 = test: Cytotoxicity against human HCC2998 cells; format: functional
RXF 393 = test: Cytotoxicity against human RXF393 cells; format: functional
SK-MEL-5 = test: Cytotoxicity against human SK-MEL-5 cells; format: functional
NCI-H226 = test: Cytotoxicity against human NCI-H226 cells; format: functional
M14 = test: Cytotoxicity against human M14 cells; format: functional
IGROV-1 = test: Cytotoxicity against human IGROV1 cells; format: functional
OVCAR-3 = test: Cytotoxicity against human OVCAR3 cells; format: functional
[2] = Cytotoxicity against human NCI-ADR-RES cells; format: functional
HT-29 = test: Cytotoxicity against human HT-29 cells; format: functional
MDA-MB-435 = test: Cytotoxicity against human MDA-MB-435 cells; format: functional
SF-539 = test: Cytotoxicity against human SF539 cells; format: functional
SNB-75 = test: Cytotoxicity against human SNB75 cells; format: functional
BT-549 = test: Cytotoxicity against human BT549 cells; format: functional
[3] = Cytotoxicity against human EKVX cells; format: functional
T47D = test: Cytotoxicity against human T47D cells; format: functional
HOP-92 = test: Cytotoxicity against human HOP92 cells; format: functional
NCI-H460 = test: Cytotoxicity against human NCI-H460 cells; format: functional
HL-60(TB) = test: Cytotoxicity against human HL-60(TB) cells; format: functional
MCF7 = test: Cytotoxicity against human MCF7 cells; format: functional
SF-268 = test: Cytotoxicity against human SF268 cells; format: functional
MDA-MB-231 = test: Cytotoxicity against human MDA-MB-231 cells; format: functional
UACC-257 = test: Cytotoxicity against human UACC257 cells; format: functional
KM12 = test: Cytotoxicity against human KM12 cells; format: functional
A549 = test: Cytotoxicity against human A549 cells; format: functional
UACC-62 = test: Cytotoxicity against human UACC62 cells; format: functional
ACHN = test: Cytotoxicity against human ACHN cells; format: functional
786-0 = test: Cytotoxicity against human 786-0 cells; format: functional
NCI-H23 = test: Cytotoxicity against human NCI-H23 cells; format: functional
MOLT-4 = test: Cytotoxicity against human MOLT4 cells; format: functional
CCRF-CEM = test: Cytotoxicity against human CCRF-CEM cells; format: functional
COLO 205 = test: Cytotoxicity against human COLO205 cells; format: functional
OVCAR-5 = test: Cytotoxicity against human OVCAR5 cells; format: functional
CAKI-1 = test: Cytotoxicity against human Caki1 cells; format: functional
SF-295 = test: Cytotoxicity against human SF295 cells; format: functional
SR = test: Cytotoxicity against human SR cells; format: functional
SK-MEL-2 = test: Cytotoxicity against human SK-MEL-2 cells; format: functional
A498 = test: Cytotoxicity against human A498 cells; format: functional
U-251 = test: Cytotoxicity against human U251 cells; format: functional
OVCAR-8 = test: Cytotoxicity against human OVCAR8 cells; format: functional
TK-10 = test: Cytotoxicity against human TK10 cells; format: functional
LOX IMVI = test: Cytotoxicity against human LOXIMVI cells; format: functional

C[C@]12CC[C@@H]3c4ccc(O)c(Br)c4CC[C@H]3[C@@H]1CC[C@@H]2NS(=O)(=O)c1cccc(C(F)(F)F)c1
49 nM: IC50 (Steryl-sulfatase)

C[C@]12CC[C@@H]3c4cc(Br)c(O)cc4CC[C@H]3[C@@H]1CC[C@@H]2NS(=O)(=O)c1cccc(C(F)(F)F)c1
95 nM: IC50 (Steryl-sulfatase)

C[C@]12CC[C@@H]3c4ccc(O)c([N+](=O)[O-])c4CC[C@H]3[C@@H]1CC[C@@H]2NS(=O)(=O)c1cccc(Br)c1
2500 nM: GI50 (T47D)
1500 nM: GI50 (MDA-MB-231)
2200 nM: GI50 (MDA-MB-468)
1600 nM: GI50 (BT-549)
1900 nM: GI50 (MCF7)
2100 nM: GI50 [1]
1000 nM: GI50 (PC-3) | GI50 (SK-OV-3) | GI50 (SN12C) | GI50 (RPMI-8226) | GI50 (SW-620) | GI50 (HCC 2998) | GI50 (RXF 393) | GI50 (SK-MEL-5) | GI50 (NCI-H226) | GI50 (M14) | GI50 (IGROV-1) | GI50 (OVCAR-3) | GI50 [2] | GI50 (HT-29) | GI50 (MDA-MB-435) | GI50 (SF-539) | GI50 (SNB-75) | GI50 [3] | GI50 (HOP-92) | GI50 (NCI-H460) | GI50 (HL-60(TB)) | GI50 (SF-268) | GI50 (UACC-257) | GI50 (KM12) | GI50 (A549) | GI50 (UACC-62) | GI50 (ACHN) | GI50 (786-0) | GI50 (NCI-H23) | GI50 (MOLT-4) | GI50 (CCRF-CEM) | GI50 (COLO 205) | GI50 (OVCAR-5) | GI50 (CAKI-1) | GI50 (SF-295) | GI50 (SR) | GI50 (SK-MEL-2) | GI50 (A498) | GI50 (U-251) | GI50 (OVCAR-8) | GI50 (TK-10) | GI50 (LOX IMVI)
12 nM: IC50 (Steryl-sulfatase)

C[C@]12CC[C@@H]3c4ccc(O)cc4CC[C@H]3[C@@H]1CC[C@@H]2NS(=O)(=O)c1cccc(C(F)(F)F)c1
2400 nM: GI50 (MDA-MB-231)
3200 nM: GI50 [1]
2700 nM: GI50 (BT-549) | GI50 (MCF7)
1000 nM: GI50 (PC-3) | GI50 (SK-OV-3) | GI50 (SN12C) | GI50 (RPMI-8226) | GI50 (SW-620) | GI50 (HCC 2998) | GI50 (RXF 393) | GI50 (SK-MEL-5) | GI50 (NCI-H226) | GI50 (M14) | GI50 (IGROV-1) | GI50 (OVCAR-3) | GI50 [2] | GI50 (HT-29) | GI50 (MDA-MB-435) | GI50 (SF-539) | GI50 (SNB-75) | GI50 [3] | GI50 (HOP-92) | GI50 (NCI-H460) | GI50 (HL-60(TB)) | GI50 (SF-268) | GI50 (UACC-257) | GI50 (KM12) | GI50 (A549) | GI50 (UACC-62) | GI50 (ACHN) | GI50 (786-0) | GI50 (NCI-H23) | GI50 (MOLT-4) | GI50 (CCRF-CEM) | GI50 (COLO 205) | GI50 (OVCAR-5) | GI50 (CAKI-1) | GI50 (SF-295) | GI50 (SR) | GI50 (SK-MEL-2) | GI50 (A498) | GI50 (U-251) | GI50 (OVCAR-8) | GI50 (TK-10) | GI50 (LOX IMVI)
4100 nM: GI50 (MDA-MB-468)
3700 nM: GI50 (T47D)

C[C@]12CC[C@@H]3c4cc([N+](=O)[O-])c(O)cc4CC[C@H]3[C@@H]1CC[C@@H]2NS(=O)(=O)c1cccc(Br)c1
50 nM: IC50 (Steryl-sulfatase)

C[C@]12CC[C@@H]3c4ccc(O)cc4CC[C@H]3[C@@H]1CC[C@@H]2NS(=O)(=O)c1cccc(Br)c1
2400 nM: GI50 (MDA-MB-468)
1000 nM: GI50 (PC-3) | GI50 (SK-OV-3) | GI50 (SN12C) | GI50 (RPMI-8226) | GI50 (SW-620) | GI50 (HCC 2998) | GI50 (RXF 393) | GI50 (SK-MEL-5) | GI50 (NCI-H226) | GI50 (M14) | GI50 (IGROV-1) | GI50 (OVCAR-3) | GI50 [2] | GI50 (HT-29) | GI50 (MDA-MB-435) | GI50 (SF-539) | GI50 (SNB-75) | GI50 [3] | GI50 (HOP-92) | GI50 (NCI-H460) | GI50 (HL-60(TB)) | GI50 (SF-268) | GI50 (UACC-257) | GI50 (KM12) | GI50 (A549) | GI50 (UACC-62) | GI50 (ACHN) | GI50 (786-0) | GI50 (NCI-H23) | GI50 (MOLT-4) | GI50 (CCRF-CEM) | GI50 (COLO 205) | GI50 (OVCAR-5) | GI50 (CAKI-1) | GI50 (SF-295) | GI50 (SR) | GI50 (SK-MEL-2) | GI50 (A498) | GI50 (U-251) | GI50 (OVCAR-8) | GI50 (TK-10) | GI50 (LOX IMVI)
5000 nM: GI50 (T47D)
3100 nM: GI50 (BT-549)
4000 nM: GI50 [1]
3700 nM: GI50 (MCF7)
3900 nM: GI50 (MDA-MB-231)

C[C@]12CC[C@@H]3c4cc([N+](=O)[O-])c(O)cc4CC[C@H]3[C@@H]1CC[C@@H]2NS(=O)(=O)c1cccc(C(F)(F)F)c1
67 nM: IC50 (Steryl-sulfatase)

CC(C)(C)c1ccc(S(=O)(=O)N[C@H]2CC[C@H]3[C@@H]4CCc5c(ccc(O)c5[N+](=O)[O-])[C@H]4CC[C@]23C)cc1
8 nM: IC50 (Steryl-sulfatase)

CC(C)(C)c1ccc(S(=O)(=O)N[C@H]2CC[C@H]3[C@@H]4CCc5cc(O)c([N+](=O)[O-])cc5[C@H]4CC[C@]23C)cc1
81 nM: IC50 (Steryl-sulfatase)

C[C@]12CC[C@@H]3c4cc([N+](=O)[O-])c(O)cc4CC[C@H]3[C@@H]1CC[C@@H]2NS(=O)(=O)c1ccc(-c2ccccc2)cc1
33 nM: IC50 (Steryl-sulfatase)
